In ChEMBL document CHEMBL1121643, “Pyrazolo[5,1-b]quinazolin-9-ones: a new series of antiallergic agents” (1981):

Assays:
Type in all cases: functional
Rattus norvegicus [1] = assay: Inhibition of passive cutaneous anaphylaxis (PCA) reaction in rats by intraperitoneal administration of 5 mg/kg; conditions: ip
Summary of the method: (§1)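 Rats were sensitized by intradermal antiserum dilutions at several dorsal sites. After 48 h they were challenged iv with 1 mg ovalbumin in 1 mL saline containing 0.25% Evans blue. Drug was suspended in 1% gum tragacanth in saline and given ip or orally 10–15 min before challenge. Rats were killed 30 min later and the mean orthogonal wheal diameter was measured.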

Rattus norvegicus [2] = assay: Inhibition of passive cutaneous anaphylaxis (PCA) reaction in rats, peroral administration 5 mg/kg; conditions: route oral; summary of the method: as §1
Rattus norvegicus [3] = assay: Ability to inhibit the passive cutaneous anaphylaxis (PCA) reaction in rats by peroral administration of 1 mg/kg; conditions: route oral; summary of the method: as §1
Rattus norvegicus [4] = assay: Inhibition of the passive cutaneous anaphylaxis (PCA) reaction in rats by intravenous administration of 0.1 mg/kg
Summary of the method: (§2)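 Rats were given intradermal antiserum dilutions on the back. At 48 h, drug dissolved in the challenge solution (1 mg ovalbumin, 0.25% Evans blue, 1 mL saline) was injected iv with the antigen; sodium bicarbonate in slight molar excess was used if needed. Wheal diameters were read 30 min later and plotted against antiserum concentration, with the least-squares line extrapolated to a zero-antiserum base value. Five rats per group.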

Rattus norvegicus [5] = assay: Ability to inhibit the passive cutaneous anaphylaxis (PCA) reaction in rats by intravenous administration of 0.5 mg/kg; summary of the method: as §2
Rattus norvegicus [6] = assay: Inhibition of the passive cutaneous anaphylaxis (PCA) reaction in rats by intravenous administration of 0.01 mg/kg; summary of the method: as §2
Rattus norvegicus [7] = assay: Ability to inhibit the passive cutaneous anaphylaxis (PCA) reaction in rats by intraperitoneal administration of 1 mg/kg; conditions: ip; summary of the method: as §1
Rattus norvegicus [8] = assay: Ability to inhibit the passive cutaneous anaphylaxis (PCA) reaction in rats by intravenous administration of 0.01 mg/kg; summary of the method: as §2
Rattus norvegicus [9] = assay: Ability to inhibit the passive cutaneous anaphylaxis (PCA) reaction in rats by peroral administration; summary of the method: as §1
Rattus norvegicus [10] = assay: Ability to inhibit the passive cutaneous anaphylaxis (PCA) reaction in rats by peroral administration of 2 mg/kg; conditions: route oral; summary of the method: as §1
Rattus norvegicus [11] = assay: Ability to inhibit the passive cutaneous anaphylaxis (PCA) reaction in rats by peroral administration of 10 mg/kg; conditions: route oral; summary of the method: as §1

Structure (SMILES) | inhibition in vivo at 5 mg/kg (Rattus norvegicus [1]) [%] | inhibition in vivo at 5 mg/kg (Rattus norvegicus [2]) [%] | further results
COc1cccc2nc3cc(C(=O)O)nn3c(O)c12 | 62 | 18 | 
COc1cccc2c(O)n3nc(-c4nn[nH]n4)cc3nc12 | 27 | 3 | 
COc1ccc2nc3cc(-c4nn[nH]n4)nn3c(O)c2c1 | 87 |  | inhibition in vivo at 1 mg/kg (Rattus norvegicus [3]): 21%
O=C(O)c1cc2nc3c(O)cccc3c(O)n2n1 | 100 |  | inhibition in vivo at 0.1 mg/kg (Rattus norvegicus [4]): 75%
Cc1cccc2c(O)n3nc(C(=O)O)cc3nc12 | 58 | 0 | 
COc1ccc2c(c1)c(=O)n1nc(C(=O)O)cc1n2C | 81 | 4 | inhibition in vivo at 0.5 mg/kg (Rattus norvegicus [5]): 100%; inhibition in vivo at 0.01 mg/kg (Rattus norvegicus [6]): 23%
O=C(O)c1cc2nc3ccccc3c(O)n2n1 | 100 | 5 | inhibition in vivo at 0.1 mg/kg (Rattus norvegicus [4]): 54%; inhibition in vivo at 1 mg/kg (Rattus norvegicus [7]): 55%; inhibition in vivo at 1 mg/kg (Rattus norvegicus [3]): 23%; inhibition in vivo at 0.01 mg/kg (Rattus norvegicus [8]): 0%
CCOC(=O)c1cc2nc3ccccc3c(O)n2n1 | 74 | 0 | 
Nc1ccc2nc3cc(C(=O)O)nn3c(O)c2c1 | 38 | 16 | 
Cn1c2ccccc2c(=O)n2nc(C(=O)Nc3nn[nH]n3)cc12 | 51 |  | Inhibition (Rattus norvegicus [9]): 0%
CCOC(=O)c1cc2n(CC)c3ccc(Cl)cc3c(=O)n2n1 | 100 |  | 
O=C(Nc1nn[nH]n1)c1cc2nc3ccc(Cl)cc3c(O)n2n1 | 22 | 8 | 
Cn1c2ccc(F)cc2c(=O)n2nc(C(=O)O)cc12 | 83 |  | inhibition in vivo at 0.5 mg/kg (Rattus norvegicus [5]): 84%; inhibition in vivo at 2 mg/kg (Rattus norvegicus [10]): 40%
Oc1c2cc(Cl)ccc2nc2cc(-c3nn[nH]n3)nn12 | 25 | 1 | 
COc1cccc2nc3cc(C(=O)Nc4nn[nH]n4)nn3c(O)c12 | 100 | 18 | 
O=C(Nc1nn[nH]n1)c1cc2n(Cc3ccccc3)c3ccc(Cl)cc3c(=O)n2n1 | 3 | 0 | 
Cn1c2ccc(NC(=O)c3ccccc3)cc2c(=O)n2nc(C(=O)O)cc12 | 54 | 1 | 
Cc1cccc2c(O)n3nc(C(=O)Nc4nn[nH]n4)cc3nc12 | 100 | 9 | 
COc1ccc2nc3cc(C(=O)O)nn3c(O)c2c1 | 94 | 0 | inhibition in vivo at 0.01 mg/kg (Rattus norvegicus [6]): 30%
COc1cccc2c(=O)n3nc(C(=O)O)cc3n(C)c12 | 60 |  | 
Cc1cc2n(C)c3ccc(C(=O)O)cc3c(=O)n2n1 |  |  | inhibition in vivo at 0.5 mg/kg (Rattus norvegicus [5]): 21%; inhibition in vivo at 2 mg/kg (Rattus norvegicus [10]): 9%
O=C(Nc1nn[nH]n1)c1cc2nc3ccc(O)cc3c(O)n2n1 | 100 |  | inhibition in vivo at 0.1 mg/kg (Rattus norvegicus [4]): 90%
Cn1c2ccc(Cl)cc2c(=O)n2nc(-c3nn[nH]n3)cc12 | 100 | 0 | inhibition in vivo at 0.5 mg/kg (Rattus norvegicus [5]): 100%; inhibition in vivo at 0.01 mg/kg (Rattus norvegicus [6]): 17%; inhibition in vivo at 2 mg/kg (Rattus norvegicus [10]): 39%
O=C(O)c1cc2nc3cc(Cl)c(Cl)cc3c(O)n2n1 | 9 | 0 | 
COc1ccc2nc3cc(C(=O)Nc4nn[nH]n4)nn3c(O)c2c1 | 80 |  | inhibition in vivo at 0.1 mg/kg (Rattus norvegicus [4]): 90%; inhibition in vivo at 10 mg/kg (Rattus norvegicus [11]): 43%
O=C(O)c1cc2nc3ccc(F)cc3c(O)n2n1 | 95 | 16 | inhibition in vivo at 0.1 mg/kg (Rattus norvegicus [4]): 62%; inhibition in vivo at 0.01 mg/kg (Rattus norvegicus [6]): 2%
